This is a sample that favours compounds with a hit; in the whole collection about 3.8% have one here.
T cell modulator: modulates CD8 T cell binding to vesicles; 2C CD8+ T cell-vesicle binding, flow cytometry; stronger effect = lower value; response (vesicle binding), % at 7 µM; 330,000 tested, 0.068% active;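 active = response, share of CD8 T cells binding vesicles, and their 90th percentile fluorescence all below set limits, cut at about 80% in these data, passing the limit was not always enough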;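 also: values below 100% mean blocked vesicle binding to the CD8+ T cells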
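incubation = binding step 1.5 h, 37 °C, antibody labelling 20 min, ice | test system = 2C mouse CD8+ T cells | read-out basis = percent CD8+ FL2 mean versus row control | controls = Peptide-free naked vesicles (low) and QL9 vesicles with 0.7% DMSO vehicle (high) | detection = flow cytometry of vesicle-bound cells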
rCAG RNA binder: r(CAG) repeat RNA binding; TO-PRO-1 dye displacement fluorescence; inhibition, % at 3 µM; 370,000 tested, 1.3% active; AID 651821;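 active = inhibition above the plate cutoff, the mean of all test compounds on that plate plus 3 SD, cut at about 35% in these data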;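 also: 0% = DMSO alone and 100% = 100 µM mitoxantrone as full dye displacement; higher means more dye released from RNA so lower well fluorescence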
Exocytosis inh: blocks lytic granule exocytosis | TALL-104 LAMP-1 surface exposure, flow cytometry; cells stimulated with thapsigargin and PMA | inhibition, % at 10 µM | 360,000 tested, 0.66% active | AID 651702;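 active = inhibition above about 55%, limit read from the data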
B2AR ag: human beta-2 adrenergic receptor agonism by FAP. Am2.2-beta2AR cells, FAP receptor internalization, flow cytometry. response, % (concentration not given with the values). 340,000 tested, 0.43% active. AID 504454;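 active = response above a set limit, near 3 SD of response in nonfluorescent compounds, cut at about 42% in these data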
Target sequence (P07550 whole entry, looked up): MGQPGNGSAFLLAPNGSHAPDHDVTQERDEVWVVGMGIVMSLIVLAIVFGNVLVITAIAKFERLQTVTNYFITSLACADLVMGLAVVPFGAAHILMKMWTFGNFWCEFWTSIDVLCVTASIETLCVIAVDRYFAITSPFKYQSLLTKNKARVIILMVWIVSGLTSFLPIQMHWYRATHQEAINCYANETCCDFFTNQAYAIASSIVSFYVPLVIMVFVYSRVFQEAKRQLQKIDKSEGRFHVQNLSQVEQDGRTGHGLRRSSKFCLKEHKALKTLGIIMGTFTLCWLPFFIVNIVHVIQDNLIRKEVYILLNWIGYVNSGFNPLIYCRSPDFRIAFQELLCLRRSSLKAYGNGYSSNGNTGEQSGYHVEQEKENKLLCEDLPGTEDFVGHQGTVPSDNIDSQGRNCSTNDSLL
MPTP block: blocks calcium-induced mitochondrial swelling. inhibition, % at 10 µM. 360,000 tested, 1.4% active. isolated mouse mitochondria, Ca2+ swelling absorbance, 30 min. AID 602449;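 active = inhibition of 50% or more, scaled per plate between neutral and stimulator controls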;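 also: 0% = DMSO wells given calcium and 100% = 1 mM EGTA wells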
V-ATPase pHluor: regulators of yeast V-ATPase proton transport. response, % at 10 µM. 350,000 tested, 0.37% active. S. cerevisiae, pHLuorin cytosolic pH fluorescence; in the data active = response mostly above about 7.3%, no sharp cut-off; inactive = mostly below about 5.4%; also: actives read high
rCAG bind conf: r(CAG) RNA repeat binding, confirmation. shares compounds with rCAG RNA binder. TO-PRO-1 dye displacement fluorescence. inhibition, % at 3 µM. 4,300 tested, 70% active;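 active = inhibition above a per-plate cutoff, the mean inhibition of sample wells plus 3 SD, cut at about 35% in these data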;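 also: loss of TO-PRO-1 fluorescence as compound displaces dye from 1x1 AA loop RNA; 0% = DMSO only wells and 100% = 100 µM mitoxantrone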
DNA CAG counter: disrupts DNA CAG TO-PRO-1 complex, flagging rCAG hits | inhibition, % at 3 µM | d(CAG) DNA oligo TO-PRO-1 dye displacement, fluorescence | 4,300 tested, 94% active | shares compounds with rCAG RNA binder;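 active = inhibition above its plate's cutoff, the mean test-well inhibition plus 3 SD, cut at about 4.8% in these data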;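 also: 0% = DNA dye mix with DMSO and 100% = 100 µM mitoxantrone; hits displace the dye from DNA and so lower well fluorescence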
* = called active by the depositor; nt = not tested or not shown.

SMILES | T cell modulator | rCAG RNA binder | Exocytosis inh | B2AR ag | MPTP block | V-ATPase pHluor | rCAG bind conf | DNA CAG counter
CCOC(=O)CSc1nc(-c2ccccc2)nc2c1oc1ccccc12 | 477 | 3 | 1 | 5 | 6 | -1 | nt | nt
CCOc1cc(/C=C(/NC(C)=O)C(=O)O)cc(Cl)c1OCc1cccc(Br)c1 | 425 | 44* | -3 | -5 | 2 | 1 | 33 | 5.5*
Cc1nc(-c2ccc(S(=O)(=O)Nc3ccc(Br)cc3Cl)s2)cs1 | 137 | 74* | 3 | 6 | 26 | -4 | 66* | 27*
CCOc1ccc(Oc2c(Cl)cnn(Cc3cccc4ccccc34)c2=O)cc1 | nt | 3 | nt | nt | nt | nt | nt | nt
Cc1ccc(C(C2=C(O)CC(C)(C)CC2=O)C2C(=O)CC(C)(C)CC2=O)s1 (stereo not drawn) | 355 | 0 | 9 | 21 | 2 | 2 | nt | nt
Cc1ccc(-c2n[nH]c3c2C(c2ccccc2)N(c2ccc(C(=O)O)cc2)C3=O)cc1 (stereo not drawn) | 156 | 45* | -1 | 5 | 2 | 1 | 26 | 6.2*
CC(CCN1CCC(C(O)(c2ccccc2)c2ccccc2)CC1)Oc1cccc(Br)c1 (stereo not drawn) | nt | 5 | nt | nt | nt | nt | nt | nt
Cc1ccc(S(=O)(=O)Nc2ccc3ccccc3c2[N+](=O)[O-])cc1 | nt | 61* | 21 | 3 | 26 | 0 | 52* | 18*
CCOc1cc(/C=C(/C#N)c2nc3ccccc3[nH]2)ccc1OCc1ccc(C(=O)O)o1 | 533 | 49* | 0 | -3 | 1 | 0 | 39* | 8.6*
CCc1nnc(NS(=O)(=O)c2ccc(N3C(=O)C4CC=C(Cl)CC4C3=O)cc2)s1 (stereo not drawn) | 274 | 49* | -2 | -5 | 1 | 0 | 26 | 7.6*
COc1ccc(N(CC(=O)Nc2ccc(Cc3ccncc3)cc2)S(=O)(=O)c2ccccc2)cc1 | 268 | 0 | 36 | -6 | 1 | -7 | nt | nt
CCCCOCCCNC(=O)C[C@@H]1C(=O)N(CCc2ccc(Cl)cc2)C2=CCCC[C@]21C(=O)OCC | nt | 0 | nt | nt | nt | nt | nt | nt
Nn1c(SCC(=O)Nc2cccc3ccccc23)nnc1-c1cc(-c2ccccc2)n[nH]1 | nt | 8 | nt | nt | nt | nt | nt | nt
O=C(O)/C(=C\c1ccc(C(F)(F)F)cc1)c1ccc(S(=O)(=O)N2CCCC2)s1 | 464 | 37* | -4 | 1 | 1 | -6 | 25 | 5.5*
CC(=O)Nc1ccc(S(=O)(=O)N(C)c2ccccc2)cc1 | 250 | 10 | 9 | 1 | 1 | 6 | nt | nt
CC(=O)Nc1ccc(NC(=O)C(C)OC(=O)c2cccc(S(=O)(=O)N3CCCCC3)c2)cc1 (stereo not drawn) | 255 | 0 | -7 | 0 | 0 | 4 | nt | nt
Cc1ccc(NC(=S)NNC(=O)CSc2nnc(SCc3cccc4ccccc34)s2)cc1 | nt | 52* | nt | nt | nt | nt | 51* | 20*
S=c1[nH]nc(COc2ccccc2)n1/N=C/c1ccncc1 | 126 | -1 | 7 | 2 | 0 | 5 | nt | nt
CC1(C)CC(C(CC(=O)N2CCCC2)Cc2ccccc2)CCO1 (stereo not drawn) | 320 | 42* | -2 | -3 | 0 | 2 | 1 | 0
CCc1ccc(-c2csc3ncn(Cc4ccc(C(=O)O)cc4)c(=O)c23)cc1 | 176 | 35* | -2 | -5 | 0 | 4 | 29 | 7.7*
CCCCC[C@@H](C)N1C[C@@H](COCc2ccccc2)Oc2cc(N3CC[C@@H](O)C3)ccc2S1(=O)=O | nt | 4 | -3 | nt | 3 | nt | nt | nt
CC(C)(C)C(=O)OC12CCCN(C1)/C(=C/c1ccccc1)C2 (stereo not drawn) | nt | 3 | nt | nt | nt | nt | nt | nt
Cc1ccc(S(=O)(=O)Nc2ccc3[nH]c(=O)[nH]c3c2)c(C)c1 | 331 | -1 | 1 | 3 | 0 | 3 | nt | nt
Clc1ccc(-c2csc(NCC3CCCO3)n2)cc1 (stereo not drawn) | nt | 5 | nt | nt | nt | nt | nt | nt
CCNC(=O)Nc1ccc2c(c1)C(=O)N(C)[C@H]1CC[C@@H](CC(=O)NCCN3CCCC3)O[C@@H]1CO2 | nt | 3 | nt | nt | nt | nt | nt | nt
SMILES | T cell modulator | rCAG RNA binder | Exocytosis inh | B2AR ag | MPTP block | V-ATPase pHluor | rCAG bind conf | DNA CAG counter
COc1ccc(NC(=O)c2ccc(-n3cccn3)c([N+](=O)[O-])c2)cc1 | 158 | 5 | -3 | 3 | -3 | 1 | nt | nt
COc1ccc(/C(N)=N/OC(=O)Cc2cccs2)cc1 | 404 | 47* | 5 | 12 | 0 | -3 | 1 | 0
C#CCNC(=O)C[C@H]1C[C@@]2(C(=O)OC)C(=C[C@H](C(C)C)O[C@@H]2C2CC2)N(CCCCCCCC)C1=O | nt | 2 | nt | nt | nt | nt | nt | nt
Cc1cc(=O)[nH]c2c1c(C)nn2-c1ccccc1 | 381 | -3 | -2 | -1 | 0 | -1 | nt | nt
CCn1c2ccccc2c2cc(C=Nn3c(-c4ccccc4C)n[nH]c3=S)ccc21 | nt | 49* | nt | nt | nt | nt | 56* | 23*
Cc1ccccc1C(=O)NC1CCCCN(Cc2cccc(F)c2)C1=O (stereo not drawn) | nt | -1 | nt | nt | nt | nt | nt | nt
COCCCNc1nc2ccccc2nc1NS(=O)(=O)c1cc(Cl)ccc1Cl | 298 | 50* | -2 | -3 | 0 | -4 | 48* | 15*
O=C(COc1ccc2c(c1)oc(=O)c1ccccc12)N[C@@H](Cc1c[nH]c2ccccc12)C(=O)O | 120 | 51* | -4 | -6 | -2 | 2 | 54* | 18*
CCCCCCCC(=O)Nc1ccc(S(=O)(=O)Nc2nccs2)cc1 | 358 | 55* | -3 | 7 | 1 | -1 | 41* | 18*
O=c1c2ccccc2oc2ccccc12 | nt | 1 | -6 | nt | -2 | nt | nt | nt
Cc1oc2c(c(C)cc3oc(=O)c(CC(=O)N[C@@H](CC(C)C)C(=O)O)c(C)c32)c1C | 212 | 43* | -1 | -3 | 1 | -6 | 33 | 6.3*
CCCCOc1ccc(-c2c(C(=O)Nc3ccccc3)c(C)[nH]c(=S)c2C#N)cc1 | 320 | 60* | -1 | -7 | 3 | -3 | 36* | 16*
CN(CCc1ccccn1)C(=O)Cn1nc(-c2ccccc2)ccc1=O | nt | -2 | nt | nt | nt | nt | nt | nt
O=C(CSc1nc2ccccc2[nH]1)Nc1ccccc1N1CCOCC1 | 158 | 8 | 2 | -6 | 1 | -1 | nt | nt
COc1ccc(/C=C2/SC(=S)N(NS(=O)(=O)c3ccccc3)C2=O)cc1 | 257 | 74* | 34 | 13 | -1 | 1 | 66* | 29*
